Bioassay records as filed in PubChem BioAssay.
KCNK3 block: human KCNK3 channel inhibition, primary screen. CHO-KCNK3 thallium flux, FluxOR fluorescence; stronger effect = lower value. B-score at 10 µM. 0.84% of 340,000 active. AID 602410;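 active = B-score under library mean minus 4 SD, starting fluorescence ratio at most library mean plus 5 SD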;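 note: more negative B-score means stronger inhibition of thallium flux through KCNK3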
Kir21 inh: blocks the mouse Kir2.1 inward-rectifier potassium channel; AID 1672; B-score at 10 µM; P35561; 0.85% of 310,000 active; HEK293-Kir2.1, FluxOR thallium flux fluorescence; stronger effect = lower value;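 active = fluorescence ratio B-score at or below minus 3 SD of library scores, with starting-brightness B-score within 2 SD, cut at about -4.2 in these data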;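 note: channel flux triggered by added potassium and thallium sulfate stimulus; B-score of peak minus minimum fluorescence over baseline after thallium stimulus; more negative B-score means stronger Kir2.1 block with less thallium influx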
KCNK9 block: blocks the human KCNK9 two-pore domain potassium channel; B-score at 10 µM; AID 488922; Q9NPC2; 1.2% of 310,000 active; HEK293 KCNK9, FluxOR thallium flux fluorescence; stronger effect = lower value;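 active = ratio B-score over 3 SD below the library mean, with starting fluorescence within 5 SD of its mean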;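 note: negative B-score means less thallium flux so channel inhibition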
KCNQ1 act: human KCNQ1 channel potentiation or activation; CHO-K1 KCNQ1, thallium flux FluxOR fluorescence; stronger effect = higher value; B-score at 10 µM; 0.35% of 310,000 active; AID 2648;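 active = fluorescence ratio B-score, a plate-corrected score, at least three library SD, with initial intensity B-score within 5 SD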
Target sequence (P51787 whole entry, looked up): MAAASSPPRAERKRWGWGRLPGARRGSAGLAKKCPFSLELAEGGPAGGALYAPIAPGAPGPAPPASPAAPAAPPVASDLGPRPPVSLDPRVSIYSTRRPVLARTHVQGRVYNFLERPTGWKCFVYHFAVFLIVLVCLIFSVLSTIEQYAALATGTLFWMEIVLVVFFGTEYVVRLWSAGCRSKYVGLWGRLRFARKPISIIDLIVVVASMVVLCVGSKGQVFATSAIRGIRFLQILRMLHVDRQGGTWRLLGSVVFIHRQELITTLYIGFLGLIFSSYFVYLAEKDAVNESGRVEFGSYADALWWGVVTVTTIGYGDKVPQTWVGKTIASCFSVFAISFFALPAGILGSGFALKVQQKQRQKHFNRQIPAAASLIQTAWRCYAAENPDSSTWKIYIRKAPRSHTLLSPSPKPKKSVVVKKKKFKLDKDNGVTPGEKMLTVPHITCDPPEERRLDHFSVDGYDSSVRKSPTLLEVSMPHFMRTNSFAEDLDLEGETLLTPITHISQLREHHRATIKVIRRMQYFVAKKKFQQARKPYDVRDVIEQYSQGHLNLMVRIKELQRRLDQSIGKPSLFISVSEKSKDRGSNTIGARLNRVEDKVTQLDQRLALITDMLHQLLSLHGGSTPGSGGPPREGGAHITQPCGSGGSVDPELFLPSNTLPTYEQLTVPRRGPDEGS
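Medium – assay buffer, equal DMSO in all wells · Material – CHO-K1 cell line with stable KCNQ1 potassium channel expression · Signal – kinetic FluxOR thallium fluorescence, 10-s 1-Hz baseline, 110-s post-stimulus read · Compound – single concentration per compound, DMSO matched to controls · Schedule – 37 °C overnight plating, 90-min dark dye load, 20-min compound pretreatment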
hERG protect: hERG (human) protection from proarrhythmic block; CHO-hERG, FluxOR thallium flux, dofetilide IC70 present; activation (rescue from dofetilide block), less the hit threshold, % at 10 µM; 0.51% of 310,000 active; AID 1511;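 active = activation above the mean of controls blocked by dofetilide plus 5 SD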;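 note: thallium influx through hERG after potassium depolarization seen as dye fluorescence rise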
KCNQ1 block: inhibitors of human KCNQ1 potassium channel | P51787 | CHO-K1 KCNQ1, FluxOR thallium flux fluorescence; stronger effect = higher value | B-score at 10 µM | 1.3% of 310,000 active | AID 2642;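 active = compounds whose thallium flux B-score, printed positive for inhibition, exceeds three library SD while starting fluorescence stays within three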;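 note: channel opened by potassium depolarization with thallium stimulus after 20 min compound exposure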
KCNK9 inh conf: human KCNK9 inhibitor confirmation | shares compounds with KCNK9 block | HEK293 KCNK9 cells, FluxOR thallium flux fluorescence | inhibition, % at 10 µM | 43% of 4,900 active | AID 492992;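 active = thallium signal inhibited by more than 5 SD of the compound-free buffer control wells, on both duplicate plates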
Kir21 sel: tests whether KCNK9 modulators also affect mouse Kir2.1; Kir2.1 cells, FluxOR thallium flux fluorescence; inhibition, % at 10 µM; 4% of 4,900 active; shares compounds with KCNK9 block;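 active = thallium signal drop more than 5 SD beyond the mean of the no-compound control wells, seen in both duplicate plates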;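 note: signal is fluorescence rise after thallium addition divided by baseline fluorescence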
KCNK9 uninduced: second check of KCNK9 modulator effects in non-induced HEK293 cells. shares compounds with KCNK9 block. FluxOR thallium flux. inhibition, % at 10 µM. 40% of 4,900 active. AID 492997;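 active = thallium signal drop beyond 5 SD of the untreated control mean, on both duplicate plates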
Numbers stand for hits; - = inactive; . = not tested or not shown. In the library only some 3.7% were active in any assay of this set; here they are far more common.

SMILES | KCNK3 block | Kir21 inh | KCNK9 block | KCNQ1 act | hERG protect | KCNQ1 block | KCNK9 inh conf | Kir21 sel | KCNK9 uninduced
COc1cccc(CN2CCN(Cc3ccccc3C(F)(F)F)CC2)c1 | - | - | - | - | - | - | - | - | -
Cc1ccccc1OCC(=O)NNC(=O)Cn1[nH]c(=O)c2ccccc2c1=O | - | . | . | . | . | . | . | . | .
CCCCc1ccc(NC(=S)Nc2ccc(Cl)c(S(=O)(=O)N(C)C)c2)cc1 | - | - | - | - | - | - | . | . | .
CCCCN(C)Cc1cc(=O)oc2cc3c(cc12)CCCC3 | - | - | - | - | - | - | - | - | -
Cc1ccccc1-n1ncc2c(SCC(=O)N3c4ccccc4CC3C)ncnc21 (stereo unspecified) | - | - | - | - | - | - | - | - | -
N#C/C(C(=O)Nc1ccc(Cl)cc1)=C(/S)Nc1ccccc1 | - | - | - | - | - | - | - | - | -
CN(C[C@H](Cc1ccccc1)N(C[C@@H](Cc1cccc2ccccc12)N(CCc1ccccc1)N=O)N=O)N=O | - | - | -8.5 | - | - | - | - | - | 38%
CN(Cc1ccccc1)C(=O)COc1ccc(Br)cc1Cl | - | - | -12 | - | - | - | 37% | - | 30%
COc1ccccc1/C=C/C=C(\C#N)C(=O)NC(C)c1ccccc1 (stereo unspecified) | - | - | - | - | - | - | - | - | -
CCOC(=O)c1ccccc1NC(=O)c1cn(-c2ccc(OC)cc2)c(=O)c2ccccc12 | - | - | -9.3 | - | - | - | 26% | - | -
CCOC(=O)c1cnc(SC)nc1Oc1cccc(NS(=O)(=O)c2ccc(C)cc2)c1 | - | - | - | - | - | - | . | . | .
CCOC(=O)c1cc(-c2ccc(OC)cc2F)nc2c1c(C)nn2CCC#N | - | - | -11 | - | - | 6 | 54% | - | 34%
CCOC(=O)/C(=N\Nc1cc(C(F)(F)F)ccc1Cl)N(CC)CC | - | - | -13 | - | - | - | 54% | - | 42%
Cc1ccc(C(CNC(=O)Nc2ccc(Cl)cc2)N2CCN(C)CC2)cc1 (stereo unspecified) | - | - | - | - | - | - | . | . | .
CCNCC(=O)N1c2ccccc2CCc2ccc(NC(=O)OC(C)C)cc21 | - | - | -13 | - | - | - | 66% | - | -
O=c1c2ccccc2c(=O)n(-c2ccccc2)n1-c1ccccc1 | - | . | . | . | . | . | . | . | .
CC(NC1CCCC1)c1ccccc1 (stereo unspecified) | - | - | - | - | - | - | . | . | .
COc1cc(C2C(C#N)=C(N)Oc3cc(N(C)C)ccc32)cc2c1OCO2 (stereo unspecified) | - | - | -8.6 | - | - | - | 34% | - | 54%
O=C(c1cc(Cl)ccc1Cl)N1CCN(c2ccccn2)CC1 | - | - | - | - | - | - | . | . | .
CN(Cc1ccccc1)C(=O)COc1ccccc1Cl | - | - | - | - | - | - | . | . | .
Cc1cc(OCCN2CCN(S(=O)(=O)c3ccccc3F)CC2)ccc1C(C)C | - | . | . | . | . | . | . | . | .
O=C1C(=O)N(CCS(=O)(=O)c2ccccc2)c2ccc(F)cc21 | - | - | - | - | - | - | . | . | .
CCOC(=O)c1c(C)[nH]c(C)c1C(=O)CSc1nc2ccccc2c(=O)n1-c1ccc(F)cc1 | - | - | -10 | - | - | - | - | - | -
Cc1nc(-c2coc3c(CN(C)C)c(O)ccc3c2=O)cs1 | - | - | -8.2 | - | - | - | - | - | -
COc1cc(C(=O)NCCOc2cccc(C)c2)c(Br)c(OC)c1OC | - | - | - | - | - | - | . | . | .
SMILES | KCNK3 block | Kir21 inh | KCNK9 block | KCNQ1 act | hERG protect | KCNQ1 block | KCNK9 inh conf | Kir21 sel | KCNK9 uninduced
COCCN1C(=O)C(CC(=O)Nc2ccc(C(C)=O)cc2)SC1=Nc1ccccc1 (stereo unspecified) | - | - | - | - | - | - | . | . | .
COc1ccc(-n2sc3c(c2=S)-c2cc(OC)ccc2NC3(C)C)cc1 | - | - | - | - | - | - | . | . | .
Cc1ccc(OCCN(C)C(=O)c2cc(COc3ccc(F)cc3F)on2)cc1 | - | - | - | - | - | - | - | - | -
CC(C)(C)n1nnnc1C(c1cccs1)N(Cc1cccnc1)Cc1ccccc1Cl (stereo unspecified) | - | - | -19 | - | - | - | 70% | - | 54%
CNS(=O)(=O)c1ccc(NC(=O)c2cc(-c3ccncc3)nc3ccc(Cl)cc23)cc1 | - | - | - | - | - | - | . | . | .
C[C@@H]1CCC(=O)N(CC[C@H](Oc2ccccc2)c2ccccc2)CC1 | - | - | -15 | - | - | - | 73.5% | - | 35.5%
CCc1cc(=O)[nH]c(SCc2cccnc2)n1 | - | - | - | - | - | - | . | . | .
CC(=O)OCC1OC(n2c(S)c(C#N)c(-c3ccccc3)c(C#N)c2=O)C(OC(C)=O)C(OC(C)=O)C1OC(C)=O (stereo unspecified) | - | . | . | . | . | . | . | . | .
COc1ccc(-n2nc([N+](=O)[O-])c(=NCCc3ccc(C)cc3)n2O)cc1 | - | - | - | - | - | - | - | - | -
Cc1c(Cl)cccc1NC(=S)NC1CCCC1 | - | - | - | - | - | - | . | . | .
COc1cccc(Nc2nc(-c3cccs3)nc3ccccc23)c1 | - | - | - | - | - | - | . | . | .
Cc1ccccc1CN1C(=O)c2ccccc2Sc2ccc(C(=O)NCCN3CCOCC3)cc21 | - | - | - | - | - | - | . | . | .
COc1ccc(OC)c(NC(=S)N(CCc2c(C)[nH]c3ccc(C)cc23)Cc2cccs2)c1 | - | - | -9.4 | - | - | - | 34% | - | 30%
COC(=O)c1ccccc1N/C=C/C(=O)c1ccc(Br)cc1 | - | - | -12 | - | - | - | 43% | - | 38%
Cc1c(Cl)cccc1NC(=S)NC1CCN(Cc2ccccc2)CC1 | - | - | - | - | - | - | . | . | .
Cc1ccc(NC(=O)C2CCN(S(C)(=O)=O)CC2)c(C)c1 | - | - | - | - | - | - | . | . | .
Cc1ccc(-c2ccc(/C=C3\C(=O)ON=C3c3ccccc3)o2)c([N+](=O)[O-])c1 | - | - | - | 8 | - | - | - | - | 32.0%
Cc1ccc(CN(C)C(=O)COC(=O)CSc2cc(C)c3ccccc3n2)cc1 | - | . | . | . | . | . | . | . | .
COC(=O)c1ccc(C(=O)OC)c(NC(=O)COC(=O)CC2CC3CCC2C3)c1 (stereo unspecified) | -14 | - | -13 | - | - | - | 50% | - | 29%
Cc1ccc(/C=[N+](\[O-])c2ccc(N(C)C)cc2)c2nsnc12 | - | - | - | - | - | - | . | . | .
